The values below come from ChEMBL document CHEMBL1287666, “Synthesis and in vitro antifungal activities of new 3-substituted benzopyrone derivatives” (2010).

The structures appear in SMILES notation. ≈ marks a conversion by molar mass, not a printed value.

Holding throughout (assay type): functional
For assay [1], the system named is Cryptococcus neoformans. As to the kind of experiment: Antifungal activity against Cryptococcus neoformans by serial dilution method. The method in brief: (§1)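 Broth serial dilution in 96-well microplates against a panel of five human pathogenic fungi. Activity is reported as the minimal inhibitory concentration (MIC), and fluconazole served as the positive control.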

Assay [2] has as its system Nannizzia gypsea. As to the kind of experiment: Antifungal activity against Microsporum gypseum clinical isolate by serial dilution method. Summed up:
as §1

Assay [3] deals with Trichophyton rubrum. As to the kind of experiment: Antifungal activity against Trichophyton rubrum.
The subject of assay [4] is Candida parapsilosis. As to the kind of experiment: Antifungal activity against Candida parapsilosis clinical isolate by serial dilution method. Particulars: Lodderomyces parapsilosis. The method in brief:
as §1

The test system of assay [5] is Trichophyton rubrum. As to the kind of experiment: Antifungal activity against Trichophyton rubrum clinical isolate by serial dilution method. The method in brief: as §1
Assay [6] has as its system Candida albicans. As to the kind of experiment: Antifungal activity against Candida albicans by serial dilution method. Summed up: as §1

`CCCCC(=O)OCC#Cc1coc2cc(OC)ccc2c1=O`: the MIC turned out to be 25 µg/mL (≈ 79.5 µM) in assay [1]; 25 µg/mL (≈ 79.5 µM) in assay [2]; 25 µg/mL (≈ 79.5 µM) in assay [4]; 1.5 µg/mL (≈ 4.77 µM) in assay [5]; 25 µg/mL (≈ 79.5 µM) in assay [6]. In assay [3], the MIC80 turned out to be 1.5 µg/mL (≈ 4.77 µM).

Take `COc1ccc2c(=O)c(C#CCO)coc2c1`: the MIC in assay [1], in assay [2], in assay [4], in assay [5] and in assay [6] was greater than 100 µg/mL in each case.

Take `COc1ccc2c(=O)c(C#CCOC(C)=O)coc2c1`: the MIC is greater than 100 µg/mL in assay [1]; 25 µg/mL (≈ 91.8 µM) in assay [2]; greater than 100 µg/mL in assay [4]; greater than 100 µg/mL in assay [5]; greater than 100 µg/mL in assay [6].

As for `CCCCCCCC(=O)OCC#Cc1coc2cc(OC)ccc2c1=O`, the MIC in assay [1], in assay [2], in assay [4], in assay [5] and in assay [6] was greater than 100 µg/mL throughout.

Take `COc1ccc2c(=O)c(C#CCOC(=O)CCCCC(C)C)coc2c1`: the MIC in assay [1] was 50 µg/mL (≈ 140 µM); in assay [2] it was 12.5 µg/mL (≈ 35.1 µM); in assay [4] it was 25 µg/mL (≈ 70.1 µM); in assay [5] it was 12.5 µg/mL (≈ 35.1 µM); in assay [6] it was greater than 100 µg/mL.

`COc1ccc2c(=O)c(C#CCOC(=O)C3C(C)(C)C3(C)C)coc2c1`: the MIC in assay [1] was greater than 100 µg/mL; in assay [2] it was 12.5 µg/mL (≈ 35.3 µM); in assay [4], greater than 100 µg/mL; in assay [5], greater than 100 µg/mL; in assay [6], greater than 100 µg/mL.

For `COc1ccc2c(=O)c(C#CCOC(=O)c3ccc([N+](=O)[O-])cc3)coc2c1`, the MIC in assay [1], in assay [2], in assay [4], in assay [5] and in assay [6] was greater than 100 µg/mL in each case.

Regarding `COc1ccc2c(=O)c(C#CCOC(=O)c3cc([N+](=O)[O-])cc([N+](=O)[O-])c3)coc2c1`, the MIC in assay [1] was greater than 100 µg/mL; in assay [2], 50 µg/mL (≈ 118 µM); in assay [4] it was greater than 100 µg/mL; in assay [5] it was 50 µg/mL (≈ 118 µM); in assay [6], greater than 100 µg/mL.

On to `COc1ccc2c(=O)c(C#CCOC(=O)c3ccccc3)coc2c1`, for which the MIC in assay [1], in assay [2], in assay [4], in assay [5] and in assay [6] was greater than 100 µg/mL throughout.

For `COc1ccc2c(=O)c(C#CCOC(=O)Cc3ccccc3)coc2c1`, the MIC in assay [1], in assay [2], in assay [4], in assay [5] and in assay [6] was greater than 100 µg/mL in each case.

Consider `COc1ccc2c(=O)c(C#CCOC(=O)Cc3ccc(Cl)cc3)coc2c1`, for which the MIC in assay [1], in assay [2], in assay [4], in assay [5] and in assay [6] was greater than 100 µg/mL throughout.

Regarding `COc1ccc2c(=O)c(C#CCOC(=O)Cc3ccccc3Cl)coc2c1`, the MIC is greater than 100 µg/mL in assay [1]; 50 µg/mL (≈ 131 µM) in assay [2]; greater than 100 µg/mL in assay [4]; 50 µg/mL (≈ 131 µM) in assay [5]; greater than 100 µg/mL in assay [6].

`CCC(=O)OCC#Cc1coc2cc(OC)ccc2c1=O`: the minimal inhibitory concentration (MIC) was 25 µg/mL (≈ 87.3 µM) in assay [1]; 12.5 µg/mL (≈ 43.7 µM) in assay [2]; 25 µg/mL (≈ 87.3 µM) in assay [4]; 6.25 µg/mL (≈ 21.8 µM) in assay [5]; 25 µg/mL (≈ 87.3 µM) in assay [6].

As for `CCCC(=O)OCC#Cc1coc2cc(OC)ccc2c1=O`, the MIC in assay [1] was found to be 50 µg/mL (≈ 166 µM); in assay [2], 25 µg/mL (≈ 83.2 µM); in assay [4], 50 µg/mL (≈ 166 µM); in assay [5], 12.5 µg/mL (≈ 41.6 µM); in assay [6] it was 12.5 µg/mL (≈ 41.6 µM).

In the case of `COc1ccc2c(=O)c(C#CCOC(=O)C(C)C)coc2c1`, the MIC in assay [1] came out at 50 µg/mL (≈ 166 µM); in assay [2], 25 µg/mL (≈ 83.2 µM); in assay [4], 12.5 µg/mL (≈ 41.6 µM); in assay [5], 3.12 µg/mL (≈ 10.4 µM); in assay [6], 50 µg/mL (≈ 166 µM).

`COc1ccc2c(=O)c(C#CCOC(=O)CC(C)C)coc2c1`: the MIC in assay [1] was 50 µg/mL (≈ 159 µM); in assay [2], 25 µg/mL (≈ 79.5 µM); in assay [4], 50 µg/mL (≈ 159 µM); in assay [5], 6.25 µg/mL (≈ 19.9 µM); in assay [6] it was greater than 100 µg/mL.

As to `CCCCCC(=O)OCC#Cc1coc2cc(OC)ccc2c1=O`, the MIC in assay [1] is greater than 100 µg/mL; in assay [2] it was 12.5 µg/mL (≈ 38.1 µM); in assay [4], 50 µg/mL (≈ 152 µM); in assay [5], 25 µg/mL (≈ 76.1 µM); in assay [6] it was greater than 100 µg/mL.

With `COc1ccc2c(=O)c(C#CCOC(=O)C3CCCCC3)coc2c1`, the MIC in assay [1], in assay [2], in assay [4], in assay [5] and in assay [6] was greater than 100 µg/mL in each case.

Regarding `CCCCCCC(=O)OCC#Cc1coc2cc(OC)ccc2c1=O`, the MIC in assay [1], in assay [2], in assay [4], in assay [5] and in assay [6] was greater than 100 µg/mL throughout.

Take `OC(Cn1cncn1)(Cn1cncn1)c1ccc(F)cc1F` [FLUCONAZOLE]: the MIC in assay [1] was found to be 1 µg/mL (≈ 3.27 µM); in assay [2], 0.5 µg/mL (≈ 1.63 µM); in assay [4], 32 µg/mL (≈ 104 µM); in assay [5] it was 0.25 µg/mL (≈ 0.816 µM); in assay [6] it was 0.25 µg/mL (≈ 0.816 µM).

The term MIC denotes the lowest concentration that inhibits growth of the organism. Low readings indicate greater potency, high ones weaker potency. Broadly, the MIC80 is an inhibitory concentration at the 80% level, which refers to growth in some studies and to a panel of isolates in others.
